In ChEMBL document CHEMBL1149257, “Tetrasubstituted imidazole inhibitors of cytokine release: probing substituents in the N-1 position” (J Med Chem, 2004):

Key:
Blood [1] = assay: Inhibition of LPS-induced TNFalpha production in human whole blood; assay type: functional, tissue-based
Method in brief: (§1)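 Fresh blood from healthy human donors, preincubated 15 min at 37 °C, 5% CO2, with serially diluted compound in Cremophor EL/ethanol (1:1); 1% Cremophor EL/ethanol as control. Stimulated with LPS 1 μg/mL for 4 h at 37 °C, stopped on ice and centrifuged. TNFα and IL-1β in the supernatant measured by ELISA. IC50 from percent reduction versus control; mean of two independent experiments unless stated.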

[2] = biological target: Mitogen-activated protein kinase 14 (Homo sapiens, UniProt Q16539); assay: Inhibition of mitogen-activated protein kinase p38 alpha
Sequence of Mitogen-activated protein kinase 14 (Q16539 whole entry): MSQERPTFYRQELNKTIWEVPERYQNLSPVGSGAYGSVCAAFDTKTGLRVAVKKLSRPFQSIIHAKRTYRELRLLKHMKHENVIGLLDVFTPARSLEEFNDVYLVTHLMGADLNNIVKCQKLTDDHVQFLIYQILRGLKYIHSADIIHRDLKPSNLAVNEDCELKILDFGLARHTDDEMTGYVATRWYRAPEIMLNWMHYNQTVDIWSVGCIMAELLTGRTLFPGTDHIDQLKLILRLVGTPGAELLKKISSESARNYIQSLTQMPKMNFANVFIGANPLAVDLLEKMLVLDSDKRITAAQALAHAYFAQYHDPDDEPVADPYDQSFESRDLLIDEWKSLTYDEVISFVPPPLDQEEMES

Blood [3] = assay: Inhibition of LPS-induced IL1 beta production in human whole blood; assay type: functional, tissue-based; method in brief: as §1
CYP1A2 = biological target: T1, CYP1A2 (Homo sapiens, UniProt P05177); assay: Inhibition of human liver CYP1A2 at 10 uM; assay type: ADME
T1 sequence (P05177 whole entry): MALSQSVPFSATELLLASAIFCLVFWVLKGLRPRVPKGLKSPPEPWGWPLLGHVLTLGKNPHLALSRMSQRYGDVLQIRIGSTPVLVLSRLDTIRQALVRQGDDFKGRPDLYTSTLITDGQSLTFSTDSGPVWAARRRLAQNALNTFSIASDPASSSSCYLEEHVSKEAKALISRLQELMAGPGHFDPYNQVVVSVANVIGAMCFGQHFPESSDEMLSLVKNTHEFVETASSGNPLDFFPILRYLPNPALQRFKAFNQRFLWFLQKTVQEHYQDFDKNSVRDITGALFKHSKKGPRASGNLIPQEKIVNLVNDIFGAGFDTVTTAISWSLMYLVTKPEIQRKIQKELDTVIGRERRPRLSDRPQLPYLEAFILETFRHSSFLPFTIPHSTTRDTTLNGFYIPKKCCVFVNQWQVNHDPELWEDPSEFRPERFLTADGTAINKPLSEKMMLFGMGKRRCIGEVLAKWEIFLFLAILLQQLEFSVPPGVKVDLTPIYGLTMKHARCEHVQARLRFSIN
Method in brief: (§2)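 Each isoform tested with the compound at a single concentration of 10 μM in phosphate buffer (pH 7.4) containing 0.1% DMSO; read out as percent inhibition of enzyme activity. Other conditions follow a previously reported protocol.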

CYP2D6 = CYP2D6 (Homo sapiens, UniProt P10635); assay: Inhibition of human liver CYP2D6 at 10 uM; assay type: ADME; method in brief: as §2
Sequence of CYP2D6 (P10635 whole entry): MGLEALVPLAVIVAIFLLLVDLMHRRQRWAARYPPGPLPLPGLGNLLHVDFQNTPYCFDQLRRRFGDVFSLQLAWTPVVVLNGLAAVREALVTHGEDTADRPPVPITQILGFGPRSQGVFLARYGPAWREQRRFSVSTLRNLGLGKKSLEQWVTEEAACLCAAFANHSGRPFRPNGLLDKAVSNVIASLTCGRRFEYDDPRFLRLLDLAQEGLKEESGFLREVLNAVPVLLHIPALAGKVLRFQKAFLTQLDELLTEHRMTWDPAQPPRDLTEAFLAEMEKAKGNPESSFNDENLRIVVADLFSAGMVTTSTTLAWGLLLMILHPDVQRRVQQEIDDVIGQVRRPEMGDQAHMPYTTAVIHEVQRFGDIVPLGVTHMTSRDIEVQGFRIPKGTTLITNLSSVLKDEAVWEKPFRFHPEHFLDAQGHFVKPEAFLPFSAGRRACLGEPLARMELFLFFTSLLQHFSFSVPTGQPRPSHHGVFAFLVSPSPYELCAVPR

CYP2C9 = CYP2C9 (Homo sapiens, UniProt P11712); assay: Inhibition of human liver CYP2C9 at 10 uM; assay type: ADME; method in brief: as §2
Sequence of CYP2C9 (P11712 whole entry): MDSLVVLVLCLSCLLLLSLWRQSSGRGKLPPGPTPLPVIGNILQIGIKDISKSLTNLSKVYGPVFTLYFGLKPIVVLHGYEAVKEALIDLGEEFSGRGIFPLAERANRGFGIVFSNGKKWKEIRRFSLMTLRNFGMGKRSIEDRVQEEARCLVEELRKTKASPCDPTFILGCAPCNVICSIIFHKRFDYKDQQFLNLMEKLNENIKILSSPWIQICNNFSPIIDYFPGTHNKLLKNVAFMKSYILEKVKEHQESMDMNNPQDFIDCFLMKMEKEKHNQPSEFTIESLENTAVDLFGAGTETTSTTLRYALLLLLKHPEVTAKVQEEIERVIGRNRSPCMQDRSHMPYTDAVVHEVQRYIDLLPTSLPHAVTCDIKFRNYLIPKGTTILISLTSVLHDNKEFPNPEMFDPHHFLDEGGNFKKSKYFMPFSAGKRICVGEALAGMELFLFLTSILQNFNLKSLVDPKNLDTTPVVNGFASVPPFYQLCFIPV

CYP3A4 = CYP3A4 (Homo sapiens, UniProt P08684); assay: Inhibition of human liver CYP3A4 at 10 uM; assay type: ADME; method in brief: as §2
Sequence of CYP3A4 (P08684 whole entry): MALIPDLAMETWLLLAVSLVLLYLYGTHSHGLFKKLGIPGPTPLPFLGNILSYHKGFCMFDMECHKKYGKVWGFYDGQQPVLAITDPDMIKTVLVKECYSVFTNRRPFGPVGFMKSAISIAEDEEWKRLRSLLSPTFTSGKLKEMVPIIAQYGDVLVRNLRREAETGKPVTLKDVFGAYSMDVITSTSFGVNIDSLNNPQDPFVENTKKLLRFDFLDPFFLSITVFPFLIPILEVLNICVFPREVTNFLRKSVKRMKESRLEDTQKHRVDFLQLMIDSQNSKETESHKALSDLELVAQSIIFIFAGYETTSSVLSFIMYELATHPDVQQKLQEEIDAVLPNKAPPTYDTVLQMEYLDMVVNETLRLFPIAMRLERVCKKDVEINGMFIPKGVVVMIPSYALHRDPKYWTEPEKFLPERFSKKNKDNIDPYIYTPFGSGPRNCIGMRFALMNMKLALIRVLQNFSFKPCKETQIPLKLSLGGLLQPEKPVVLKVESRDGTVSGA

CYP2C19 = CYP2C19 (Homo sapiens, UniProt P33261); assay: Inhibition of human liver CYP2C19 at 10 uM; assay type: ADME; method in brief: as §2
Sequence of CYP2C19 (P33261 whole entry): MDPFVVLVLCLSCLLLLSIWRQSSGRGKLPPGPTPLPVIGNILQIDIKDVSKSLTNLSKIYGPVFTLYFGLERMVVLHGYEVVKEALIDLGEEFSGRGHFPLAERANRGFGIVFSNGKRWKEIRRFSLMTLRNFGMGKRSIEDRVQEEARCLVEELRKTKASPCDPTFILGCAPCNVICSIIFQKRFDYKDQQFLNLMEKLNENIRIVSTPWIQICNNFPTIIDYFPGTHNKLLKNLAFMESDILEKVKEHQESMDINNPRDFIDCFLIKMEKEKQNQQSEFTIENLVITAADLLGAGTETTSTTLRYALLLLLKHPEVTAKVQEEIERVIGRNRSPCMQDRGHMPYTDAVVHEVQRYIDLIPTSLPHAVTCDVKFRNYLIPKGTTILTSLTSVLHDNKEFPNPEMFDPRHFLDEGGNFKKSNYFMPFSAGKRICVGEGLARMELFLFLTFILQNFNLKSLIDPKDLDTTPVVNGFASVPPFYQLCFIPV

Row | Compound | IC50 [2] | also measured
1 | C#CCOCCn1c(SC)nc(-c2ccc(F)cc2)c1-c1ccnc(NC(C)=O)c1 | 0.666 µM | IC50 (Blood [1]): 40 µM; IC50 (Blood [3]): 13.9 µM
2 | CSc1nc(-c2ccc(F)cc2)c(-c2ccnc(NC(C)=O)c2)n1CCN1CCCCC1 | 1.34 µM | inhibition at 10 µM (CYP1A2): 12%; IC50 (Blood [1]): > 10 µM; inhibition at 10 µM (CYP2D6): 77.5%; inhibition at 10 µM (CYP2C9): 5%; inhibition at 10 µM (CYP3A4): 97%; inhibition at 10 µM (CYP2C19): 41%; IC50 (Blood [3]): > 10 µM
3 | COCCCn1c(SCCC(=O)N2CCOCC2)nc(-c2ccc(F)cc2)c1-c1ccnc(NC(C)=O)c1 | > 10 µM | 
4 | COCCn1c(SCCC(=O)N2CCOCC2)nc(-c2ccc(F)cc2)c1-c1ccnc(NC(C)=O)c1 | 0.46 µM | 
5 | CSCCn1c(SCc2ccc([S+](C)[O-])cc2)nc(-c2ccc(F)cc2)c1-c1ccnc(NC(C)=O)c1 (stereo not given) | 2.38 µM | 
6 | CSc1nc(-c2ccc(F)cc2)c(-c2ccnc(NC(C)=O)c2)n1CCNC(C)=O | 7.29 µM | 
7 | COCCCn1c(SCc2ccc([S+](C)[O-])cc2)nc(-c2ccc(F)cc2)c1-c1ccnc(NC(C)=O)c1 (stereo not given) | 1.31 µM | 
8 | C=CCOCCn1c(SCc2ccc([S+](C)[O-])cc2)nc(-c2ccc(F)cc2)c1-c1ccnc(NC(C)=O)c1 (stereo not given) | > 10 µM | 
9 | COCCCn1c(SC)nc(-c2ccc(F)cc2)c1-c1ccnc(NC(C)=O)c1 | 0.205 µM | IC50 (Blood [1]): 17.8 µM; IC50 (Blood [3]): 18.2 µM
10 | C=CCOCCn1c(SC)nc(-c2ccc(F)cc2)c1-c1ccnc(NC(C)=O)c1 | 1.85 µM | IC50 (Blood [1]): > 100 µM; IC50 (Blood [3]): 48.5 µM
11 | CCOC(=O)N1CCC(n2c(SC)nc(-c3ccc(F)cc3)c2-c2ccnc(NC(C)=O)c2)CC1 | > 10 µM | 
12 | CC(=O)NCCn1c(SCc2ccc([S+](C)[O-])cc2)nc(-c2ccc(F)cc2)c1-c1ccnc(NC(C)=O)c1 (stereo not given) | > 10 µM | 
13 | C#CCOCCn1c(SCc2ccc([S+](C)[O-])cc2)nc(-c2ccc(F)cc2)c1-c1ccnc(NC(C)=O)c1 (stereo not given) | 4.97 µM | 
14 | CSc1nc(-c2ccc(F)cc2)c(-c2ccnc(NC(C)=O)c2)n1CC(C)O (stereo not given) | 8.69 µM | 
15 | CC(=O)Nc1cc(-c2c(-c3ccc(F)cc3)nc(SCc3ccc([S+](C)[O-])cc3)n2CCN2CCCCC2)ccn1 (stereo not given) | 4.43 µM | 
16 | CSc1nc(-c2ccc(F)cc2)c(-c2ccnc(NC(C)=O)c2)n1CC1COC(C)(C)O1 (stereo not given) | 3.73 µM | 
17 | CC(=O)Nc1cc(-c2c(-c3ccc(F)cc3)nc(SCCC(=O)N3CCOCC3)n2CCO)ccn1 | 2.51 µM | 
18 | CSc1nc(-c2ccc(F)cc2)c(-c2ccnc(NC(C)=O)c2)n1CCO | 0.398 µM | IC50 (Blood [1]): 35.8 µM; IC50 (Blood [3]): 33.2 µM

Row | Compound | IC50 [2] | also measured
19 | CSc1nc(-c2ccc(F)cc2)c(-c2ccnc(NC(C)=O)c2)n1CCN(C)C | 2.41 µM | 
20 | CC(=O)Nc1cc(-c2c(-c3ccc(F)cc3)nc(SCc3ccc([S+](C)[O-])cc3)n2CCO)ccn1 (stereo not given) | 2.24 µM | 
21 | CC(=O)Nc1cc(-c2c(-c3ccc(F)cc3)nc(SCCC(=O)N3CCOCC3)n2CCCO)ccn1 | 9.5 µM | 
22 | CC(=O)Nc1cc(-c2c(-c3ccc(F)cc3)nc(SCc3ccc([S+](C)[O-])cc3)n2CC(C)O)ccn1 (stereo not given) | > 10 µM | 
23 | CSc1nc(-c2ccc(F)cc2)c(-c2ccnc(NC(C)=O)c2)n1CCCO | 0.813 µM | IC50 (Blood [1]): 20.5 µM; IC50 (Blood [3]): 13.8 µM
24 | COC(Cn1c(SC)nc(-c2ccc(F)cc2)c1-c1ccnc(NC(C)=O)c1)OC | 4.1 µM | 
25 | COCCn1c(SCc2ccc([S+](C)[O-])cc2)nc(-c2ccc(F)cc2)c1-c1ccnc(NC(C)=O)c1 (stereo not given) | 0.15 µM | 
26 | CSc1nc(-c2ccc(F)cc2)c(-c2ccnc(NC(C)=O)c2)n1CCCN1CCOCC1 | 6.28 µM | 
27 | CSCCn1c(SC)nc(-c2ccc(F)cc2)c1-c1ccnc(NC(C)=O)c1 | 0.431 µM | IC50 (Blood [1]): 44.2 µM; IC50 (Blood [3]): 36.4 µM
28 | CC(=O)Nc1cc(-c2c(-c3ccc(F)cc3)nc(SCc3ccc([S+](C)[O-])cc3)n2C)ccn1 (stereo not given) | 5.85 µM | 
29 | CC(=O)Nc1cc(-c2c(-c3ccc(F)cc3)nc(SCc3ccc([S+](C)[O-])cc3)n2C2CC(C)(C)NC(C)(C)C2)ccn1 (stereo not given) | > 10 µM | 
30 | CSc1nc(-c2ccc(F)cc2)c(-c2ccnc(NC(C)=O)c2)n1CCN1CCOCC1 | 2.03 µM | IC50 (Blood [1]): > 10 µM; IC50 (Blood [3]): > 10 µM
31 | CC(=O)Nc1cc(-c2c(-c3ccc(F)cc3)nc(SCc3ccc([S+](C)[O-])cc3)n2CCOCCO)ccn1 (stereo not given) | > 10 µM | 
32 | CC(=O)Nc1cc(-c2c(-c3ccc(F)cc3)nc(SCCCC(=O)N3CCOCC3)n2CCO)ccn1 | 2 µM | 
33 | COCCn1c(SC)nc(-c2ccc(F)cc2)c1-c1ccnc(NC(C)=O)c1 | 0.218 µM | inhibition at 10 µM (CYP1A2): 0%; IC50 (Blood [1]): 32.8 µM; inhibition at 10 µM (CYP2D6): 3.5%; inhibition at 10 µM (CYP2C9): 23.5%; inhibition at 10 µM (CYP3A4): 62%; inhibition at 10 µM (CYP2C19): 70.5%; IC50 (Blood [3]): 30.5 µM
34 | CSc1nc(-c2ccc(F)cc2)c(-c2ccnc(NC(C)=O)c2)n1CCOCCO | 8.48 µM | inhibition at 10 µM (CYP1A2): 0%; IC50 (Blood [1]): > 100 µM; inhibition at 10 µM (CYP2D6): 0%; inhibition at 10 µM (CYP2C9): 18.5%; inhibition at 10 µM (CYP3A4): 38%; inhibition at 10 µM (CYP2C19): 19%; IC50 (Blood [3]): > 100 µM
35 | CC(=O)Nc1cc(-c2c(-c3ccc(F)cc3)nc(SCc3ccc([S+](C)[O-])cc3)n2CCCN2CCOCC2)ccn1 (stereo not given) | > 10 µM | 
